Test results: ChEMBL document CHEMBL5038571, “Design and Synthesis of EZH2-Based PROTACs to Degrade the PRC2 Complex for Targeting the Noncatalytic Activity of EZH2” (J Med Chem, 2021)
Activity calls are given as the source filed them. The calls are words filed in the database; no cut-off is given here.

Legend:
NCI-H1299 [1] = assay: Downregulation of […] mRNA expression in human NCI-H1299 cells at 10 uM incubated for 48 hrs by qRT-PCR analysis; type: functional, cell-based
Procedure, shortened: (§1)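 Cells treated 48 h. Total RNA extracted with Trizol, reverse-transcribed, and SYBR RT-qPCR run: 95 °C 30 s, then 40 cycles of 95 °C 6 s and 60 °C 20 s. mRNA normalized to the DMSO-treated group. Mean SD of three independent experiments, t-test versus DMSO.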

NCI-H1299 [2] = assay: Downregulation of ARL6IP mRNA expression in human NCI-H1299 cells at 10 uM incubated for 48 hrs by qRT-PCR analysis; type: functional, cell-based; procedure, shortened: as §1
A549 [3] = assay: Downregulation of CHEK1 mRNA expression in human A549 cells at 10 uM incubated for 48 hrs by qRT-PCR analysis; type: functional, cell-based; procedure, shortened: as §1
NCI-H1299 [4] = assay: Downregulation of CEP76 mRNA expression in human NCI-H1299 cells at 10 uM incubated for 48 hrs by qRT-PCR analysis; type: functional, cell-based; procedure, shortened: as §1
A549 [5] = assay: Downregulation of CENPK mRNA expression in human A549 cells at 10 uM incubated for 48 hrs by qRT-PCR analysis; type: functional, cell-based; procedure, shortened: as §1
NCI-H1299 [6] = assay: Downregulation of TACC3 mRNA expression in human NCI-H1299 cells at 10 uM incubated for 48 hrs by qRT-PCR analysis; type: functional, cell-based; procedure, shortened: as §1
NCI-H1299 [7] = assay: Downregulation of CHEK1 mRNA expression in human NCI-H1299 cells at 10 uM incubated for 48 hrs by qRT-PCR analysis; type: functional, cell-based; procedure, shortened: as §1
MDA-MB-468 [8] = assay: Downregulation of TACC3 mRNA expression in human MDA-MB-468 cells at 10 uM incubated for 48 hrs by qRT-PCR analysis; type: functional, cell-based; procedure, shortened: as §1
MDA-MB-468 [9] = assay: Downregulation of CEP76 mRNA expression in human MDA-MB-468 cells at 10 uM incubated for 48 hrs by qRT-PCR analysis; type: functional, cell-based; procedure, shortened: as §1
[10] = target: T1, Protein cereblon/Histone-lysine N-methyltransferase EZH2 (Homo sapiens) (UniProt Q15910+Q96SW2); assay: PROTAC activity at CRBN E3 ligase/EZH2 in PRC2 complex in human WSUDLCL2 cells assessed as induction of EED degradation at up to 10 uM incubated for 72 hrs by Western blot analysis; type: cell-based; conditions: dose microM <=10, time 72.0 hrs
T1 sequence (Q15910 whole entry, looked up): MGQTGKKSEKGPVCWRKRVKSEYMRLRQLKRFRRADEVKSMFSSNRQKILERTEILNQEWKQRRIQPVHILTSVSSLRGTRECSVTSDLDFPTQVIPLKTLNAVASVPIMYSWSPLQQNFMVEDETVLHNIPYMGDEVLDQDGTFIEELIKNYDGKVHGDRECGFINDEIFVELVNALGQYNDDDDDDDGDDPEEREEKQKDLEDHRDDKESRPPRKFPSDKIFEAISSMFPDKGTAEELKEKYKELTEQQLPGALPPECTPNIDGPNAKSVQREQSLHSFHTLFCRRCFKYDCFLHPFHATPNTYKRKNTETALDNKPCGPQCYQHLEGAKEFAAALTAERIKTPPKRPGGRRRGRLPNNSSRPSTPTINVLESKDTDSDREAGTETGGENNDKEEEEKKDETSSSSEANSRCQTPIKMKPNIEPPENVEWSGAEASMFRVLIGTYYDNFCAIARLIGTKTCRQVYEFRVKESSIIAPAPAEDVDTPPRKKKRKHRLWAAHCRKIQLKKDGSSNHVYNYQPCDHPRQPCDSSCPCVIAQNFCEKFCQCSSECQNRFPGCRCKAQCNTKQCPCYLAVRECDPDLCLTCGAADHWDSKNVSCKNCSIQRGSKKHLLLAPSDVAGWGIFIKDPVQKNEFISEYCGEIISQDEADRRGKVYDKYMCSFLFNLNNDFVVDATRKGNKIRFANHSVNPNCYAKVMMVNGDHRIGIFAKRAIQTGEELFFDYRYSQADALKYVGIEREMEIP
T1 sequence (Q96SW2 whole entry, looked up): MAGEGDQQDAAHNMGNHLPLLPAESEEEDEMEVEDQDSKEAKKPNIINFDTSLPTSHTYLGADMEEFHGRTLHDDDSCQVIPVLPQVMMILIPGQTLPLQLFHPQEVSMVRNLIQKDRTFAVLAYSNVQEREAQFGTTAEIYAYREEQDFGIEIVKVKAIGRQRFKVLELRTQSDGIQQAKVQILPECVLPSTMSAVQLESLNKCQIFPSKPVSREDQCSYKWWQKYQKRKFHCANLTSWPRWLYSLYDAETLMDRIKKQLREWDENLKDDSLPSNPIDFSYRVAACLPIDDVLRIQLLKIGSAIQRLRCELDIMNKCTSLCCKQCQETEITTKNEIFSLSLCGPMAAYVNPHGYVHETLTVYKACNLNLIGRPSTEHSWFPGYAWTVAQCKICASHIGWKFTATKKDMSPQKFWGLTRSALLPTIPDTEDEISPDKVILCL

WSUDLCL2 = assay: Antiproliferative activity against human WSUDLCL2 cells harboring EZH2-Y641F mutant assessed as inhibition of cell growth at 10 uM incubated for 9 days by optical microscopic analysis; type: functional, cell-based; conditions: time 9.0 day
Procedure, shortened: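 WSU-DLCL-2 cells seeded at 5 × 10³ per well, incubated 24 h, then exposed to 10 μM compound for 9 days with medium refreshed. Cells photographed and counted on days 1, 3, 5, 7 and 9. Mean SD of three independent experiments, t-test versus DMSO.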

NCI-H1299 [11] = assay: Downregulation of CENPK mRNA expression in human NCI-H1299 cells at 10 uM incubated for 48 hrs by qRT-PCR analysis; type: functional, cell-based; procedure, shortened: as §1
NCI-H1299 [12] = assay: Antiproliferative activity against human NCI-H1299 cells harboring SWI/SNF mutant assessed as inhibition of cell growth at 10 uM treated for 9 days by optical microscopic analysis; type: functional, cell-based; conditions: time 9.0 day
Procedure, shortened: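 Cells seeded at 5 × 10³ per well, grown 24 h, then exposed to compound at 10 μM for 9 days with medium refreshed. Cells were photographed and counted on days 1, 3, 5, 7 and 9. For lines 1-2, EZH2-targeting or control shRNA was induced in the cells. Mean SD of three independent experiments; t-test against control.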

MDA-MB-468 [13] = assay: Downregulation of CENPK mRNA expression in human MDA-MB-468 cells at 10 uM incubated for 48 hrs by qRT-PCR analysis; type: functional, cell-based; procedure, shortened: as §1
A549 [14] = assay: Downregulation of TACC3 mRNA expression in human A549 cells at 10 uM incubated for 48 hrs by qRT-PCR analysis; type: functional, cell-based; procedure, shortened: as §1
A549 [15] = assay: Downregulation of CEP76 mRNA expression in human A549 cells at 10 uM incubated for 48 hrs by qRT-PCR analysis; type: functional, cell-based; procedure, shortened: as §1
MDA-MB-468 [16] = assay: Downregulation of CHEK1 mRNA expression in human MDA-MB-468 cells at 10 uM incubated for 48 hrs by qRT-PCR analysis; type: functional, cell-based; procedure, shortened: as §1
A549 [17] = assay: Downregulation of […] mRNA expression in human A549 cells at 10 uM incubated for 48 hrs by qRT-PCR analysis; type: functional, cell-based; procedure, shortened: as §1
MDA-MB-468 [18] = assay: Downregulation of […] mRNA expression in human MDA-MB-468 cells at 10 uM incubated for 48 hrs by qRT-PCR analysis; type: functional, cell-based; procedure, shortened: as §1
[19] = target: T1, Protein cereblon/Histone-lysine N-methyltransferase EZH2 (Homo sapiens); assay: PROTAC activity at CRBN E3 ligase/EZH2 in PRC2 complex in human WSUDLCL2 cells assessed as reduction in H3K27me3 level at up to 10 uM incubated for 72 hrs by Western blot analysis; type: cell-based; conditions: dose microM <=10, time 72.0 hrs
[20] = target: T1, Protein cereblon/Histone-lysine N-methyltransferase EZH2 (Homo sapiens); assay: PROTAC activity at CRBN E3 ligase/EZH2 in PRC2 complex in human WSUDLCL2 cells assessed as induction of EZH2 degradation at up to 10 uM incubated for 72 hrs by Western blot analysis; type: cell-based; conditions: dose microM <=10, time 72.0 hrs
A549 [21] = assay: Downregulation of ARL6IP mRNA expression in human A549 cells at 10 uM incubated for 48 hrs by qRT-PCR analysis; type: functional, cell-based; procedure, shortened: as §1
MDA-MB-468 [22] = assay: Downregulation of ARL6IP mRNA expression in human MDA-MB-468 cells at 10 uM incubated for 48 hrs by qRT-PCR analysis; type: functional, cell-based; procedure, shortened: as §1
[23] = target: T1, Protein cereblon/Histone-lysine N-methyltransferase EZH2 (Homo sapiens); assay: PROTAC activity at CRBN E3 ligase/EZH2 in PRC2 complex in human WSUDLCL2 cells assessed as induction of SUZ12 degradation at up to 10 uM incubated for 72 hrs by Western blot analysis; type: cell-based; conditions: dose microM <=10, time 72.0 hrs
[24] = target: T1, Protein cereblon/Histone-lysine N-methyltransferase EZH2 (Homo sapiens); assay: PROTAC activity at CRBN E3 ligase/EZH2 in PRC2 complex in human WSUDLCL2 cells assessed as reduction in H3K27me3 level incubated for 72 hrs by Western blot analysis; type: cell-based; conditions: dose 0-10 µM
[25] = target: Histone-lysine N-methyltransferase EZH2 (Homo sapiens, UniProt Q15910); type: cell-based, Sf9
Histone-lysine N-methyltransferase EZH2, sequence (Q15910 whole entry): as the sequence (Q15910 whole entry, looked up) above

[26] = target: T1, Protein cereblon/Histone-lysine N-methyltransferase EZH2 (Homo sapiens); assay: PROTAC activity at CRBN E3 ligase/EZH2 in PRC2 complex in human WSUDLCL2 cells assessed as reduction in H3K27me3 level at 1 uM incubated for 48 hrs by Western blot analysis; type: cell-based
Procedure, shortened: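 WSU-DLCL-2 cells treated 48 h (1 μM for the single-concentration screen), lysed; SDS-PAGE, nitrocellulose transfer, 5% milk block, primary antibody 4 °C overnight, chemiluminescence. Bands quantified by densitometry, normalized to GAPDH, expressed relative to DMSO-treated cells; mean ± SD of three independent experiments, t-test.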

[27] = target: T1, Protein cereblon/Histone-lysine N-methyltransferase EZH2 (Homo sapiens); assay: PROTAC activity at CRBN E3 ligase/EZH2 in PRC2 complex in human WSUDLCL2 cells assessed as induction of EZH2 degradation incubated for 72 hrs by Western blot analysis; type: cell-based; conditions: dose 0-10 µM

`CC[C@H](C)n1cc(C)c2c(C(=O)NCc3c(C)cc(C)[nH]c3=O)cc(-c3ccc(N4CCNCC4)nc3)cc21` was tested, and the Activity (NCI-H1299 [1]) was “inactive”, the Activity (NCI-H1299 [2]) was “inactive” and the Activity (A549 [3]) was “inactive”. The Activity (NCI-H1299 [4]) was “inactive”, the Activity (A549 [5]) was “inactive” and the Activity (NCI-H1299 [6]) was “inactive”. The Activity (NCI-H1299 [7]) was “inactive”, the Activity (MDA-MB-468 [8]) was “inactive” and the Activity (MDA-MB-468 [9]) was “inactive”. The Activity [10] was “inactive”, the Activity (WSUDLCL2) was “Active” and the Activity (NCI-H1299 [11]) was “inactive”. The Activity (NCI-H1299 [12]) was “inactive”, the Activity (MDA-MB-468 [13]) was “inactive” and the Activity (A549 [14]) was “inactive”. The Activity (A549 [15]) was “inactive”, the Activity (MDA-MB-468 [16]) was “inactive” and the Activity (A549 [17]) was “inactive”. For the same compound, the Activity (MDA-MB-468 [18]) was “inactive”, the Activity [19] was “Active” and the Activity [20] was “inactive”. For the same compound, the Activity (A549 [21]) was “inactive”, the Activity (MDA-MB-468 [22]) was “inactive” and the Activity [23] was “inactive”.

With `CC[C@H](C)n1cc(C)c2c(C(=O)NCc3c(C)cc(C)[nH]c3=O)cc(-c3ccc(N4CCN(CCCCCCCCCCCCOc5cccc6c5C(=O)N(C5CCC(=O)NC5=O)C6=O)CC4)nc3)cc21` (stereo not given in full) the Activity [24] was “Dose-Dependent Effect”, the IC50 [25] was 61 nM and the Activity [26] was “Active”. The Activity [10] was “Active”, the Activity [27] was “Dose-Dependent Effect” and the Activity [23] was “Active”.
